Experimental findings from ChEMBL document CHEMBL3603811, “Design, chemical synthesis and biological evaluation of 3-spiromorpholinone/3-spirocarbamate androsterone derivatives as inhibitors of 17β-hydroxysteroid dehydrogenase type 3” (Bioorg Med Chem, 2015) are described below.

pIC50: −log10 of the molar value.

Assay [1] deals with T1, 17-beta-hydroxysteroid dehydrogenase type 3 (Rattus norvegicus) (UniProt O54939).
T1 sequence (whole entry): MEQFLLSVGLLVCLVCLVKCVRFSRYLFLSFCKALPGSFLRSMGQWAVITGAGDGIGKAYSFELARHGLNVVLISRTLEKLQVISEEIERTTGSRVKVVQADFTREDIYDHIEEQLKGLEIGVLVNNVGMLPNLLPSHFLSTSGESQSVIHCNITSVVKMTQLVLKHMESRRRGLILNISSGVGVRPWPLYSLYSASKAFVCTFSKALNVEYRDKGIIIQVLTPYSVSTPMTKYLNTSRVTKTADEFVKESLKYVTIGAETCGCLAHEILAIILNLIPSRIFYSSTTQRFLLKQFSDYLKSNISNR
As to the kind of experiment: Ratio of delta4-dione IC50 to compound IC50 for 17beta-HSD3 in rat testes microsomes. The note with it: Testis.

The subject of assay [2] is LAPC4. As to the kind of experiment: Androgenic activity in human LAPC4 cells expressing androgen receptor assessed as induction of cell proliferation at 0.1 uM after 3 days by MTS assay relative to control. Type of assay: functional. In short, it runs like this:
(§1)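 LAPC-4 (AR+) cells in RPMI-1640 with 5% dextran-coated charcoal-treated FBS to remove hormones. Triplicate cultures of 10,000 cells preincubated 24 h at 37 °C, 5% CO2. Compounds from 10^-2 M DMSO stock, diluted in medium, added for 3 days (final DMSO 0.05%; vehicle controls). Growth read by MTS. Androgenicity = % proliferation minus basal set at 100%.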
In general terms: Tetrazolium assays rely on reduction of a dye to a coloured formazan, in cell work by metabolically active cells.

Assay [3] deals with T1, 17-beta-hydroxysteroid dehydrogenase type 3 (Rattus norvegicus). As to the kind of experiment: Inhibition of 17beta-HSD3 in rat testes microsomes using [14C]-4-androstene-3,17-dione as substrate measured based on 18% of initial enzyme transformation at 0.01 uM after 2 hrs. The note with it: Testis. In short, it runs like this:
(§2)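 Rat testis microsomes: homogenate in phosphate/sucrose/EDTA buffer pH 7.5 with protease inhibitors, spun 12,500g, then pellet from 100,000g, at 4 °C. Reaction 2 h at 37 °C in 50 mM sodium phosphate pH 7.4, 20% glycerol, 1 mM EDTA, with NADPH and [14C]-Δ4-dione (50 nM). Inhibitor in DMSO. [14C]-T and substrate identified against reference steroids and quantified. Percent transformation and percent inhibition calculated.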

Assay [4] has as its target T2, 17-beta-hydroxysteroid dehydrogenase type 3 (Homo sapiens) (UniProt P37058).
T2 sequence (whole entry): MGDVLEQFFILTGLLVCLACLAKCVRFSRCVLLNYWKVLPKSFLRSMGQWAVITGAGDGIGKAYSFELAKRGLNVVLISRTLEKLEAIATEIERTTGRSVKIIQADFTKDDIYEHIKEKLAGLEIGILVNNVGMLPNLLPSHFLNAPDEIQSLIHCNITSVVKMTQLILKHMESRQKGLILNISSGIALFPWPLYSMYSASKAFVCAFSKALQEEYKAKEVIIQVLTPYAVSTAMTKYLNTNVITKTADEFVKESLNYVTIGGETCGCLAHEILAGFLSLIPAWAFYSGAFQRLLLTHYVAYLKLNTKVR
As to the kind of experiment: Inhibition of 17beta-HSD3 (unknown origin) expressed in human LNCaP cells using [14C]-4-androstene-3,17-dione as substrate at 1 uM after 3 hrs. Type of assay: cell-based. In outline:
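LNCaP cells stably transfected with 17β-HSD3, kept under hygromycin, which was omitted during assay. 15,000 cells/well grown 3 days in protocol medium, then given 15 nM [14C]-4-androstene-3,17-dione plus inhibitor in DMSO (final 0.05%) for 3 h. Steroids extracted from medium, separated by TLC and quantified. Percent inhibition of T formation calculated.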

Assay [5] addresses T1, 17-beta-hydroxysteroid dehydrogenase type 3 (Rattus norvegicus). As to the kind of experiment: Inhibition of 17beta-HSD3 in rat testes microsomes using [14C]-4-androstene-3,17-dione as substrate measured based on 18% of initial enzyme transformation at 0.1 uM after 2 hrs. Conditions: Testis. In outline: as §2
The target is the same in assay [6]. As to the kind of experiment: Inhibition of 17beta-HSD3 in rat testes microsomes using [14C]-4-androstene-3,17-dione as substrate measured based on 18% of initial enzyme transformation at 1 uM after 2 hrs. Conditions: Testis. In short, it runs like this:
as §2

In assay [7] the test system is LAPC4. As to the kind of experiment: Androgenic activity in human LAPC4 cells expressing androgen receptor assessed as induction of cell proliferation at 1 uM after 3 days by MTS assay relative to control. Type of assay: functional. In short, it runs like this:
as §1

Assay [8] addresses T3, 17-beta-hydroxysteroid dehydrogenase type 3 (Rattus norvegicus, UniProt O54939).
T3 sequence (O54939 whole entry): T1 sequence (whole entry)
As to the kind of experiment: Inhibition of 17beta-HSD3 in rat testes microsomes using [14C]-4-androstene-3,17-dione as substrate after 2 hrs. More on the design: species or system Testis. In outline: as §2

The target in assay [9] is T1, 17-beta-hydroxysteroid dehydrogenase type 3 (Rattus norvegicus). As to the kind of experiment: Inhibition of 17beta-HSD3 in rat testes microsomes using [14C]-4-androstene-3,17-dione as substrate measured based on 33% of initial enzyme transformation at 10 uM after 2 hrs. The note with it: Testis. In short, it runs like this: as §2
Assay [10] deals with T2, 17-beta-hydroxysteroid dehydrogenase type 3 (Homo sapiens). The note with it: LNCaP, 0.5 uM.
Assay [11] concerns the target T1, 17-beta-hydroxysteroid dehydrogenase type 3 (Rattus norvegicus). As to the kind of experiment: Inhibition of 17beta-HSD3 in rat testes microsomes using [14C]-4-androstene-3,17-dione as substrate measured based on 33% of initial enzyme transformation at 1 uM after 2 hrs. The note with it: Testis. In short, it runs like this:
as §2

Assay [12] has the same target. As to the kind of experiment: Inhibition of 17beta-HSD3 in rat testes microsomes using [14C]-4-androstene-3,17-dione as substrate measured based on 4% of initial enzyme transformation at 10 uM after 2 hrs. The note with it: Testis. In short, it runs like this:
as §2

For assay [13] the target is unchanged. As to the kind of experiment: Inhibition of 17beta-HSD3 in rat testes microsomes using [14C]-4-androstene-3,17-dione as substrate measured based on 33% of initial enzyme transformation at 0.1 uM after 2 hrs. The note with it: Testis. In outline: as §2
Assay [14] has the same target. As to the kind of experiment: Inhibition of 17beta-HSD3 in rat testes microsomes using [14C]-4-androstene-3,17-dione as substrate measured based on 4% of initial enzyme transformation at 1 uM after 2 hrs. The note with it: Testis. In short, it runs like this:
as §2

For `C[C@]12CC[C@@]3(C[C@@H]1CC[C@@H]1[C@@H]2CC[C@]2(C)C(=O)CC[C@@H]12)CN(C(=O)c1ccc(C(F)(F)F)cc1)CC(=O)O3`, in assay [1], the Ratio IC50 was 2. The Activity in the assay with LAPC4 [2] and with LAPC4 [7] was 0% each time. The inhibition (usually how much of the control response was suppressed) in assay [3] was 24.3%; in assay [4], 40%; in assay [5] it was 45.4%; in assay [6], 87.1%. In addition, in [8], the pIC50 (in general, −log10 of the IC50, conventionally taken in molar units) was 7.06.
Take `C[C@@H]1CN(S(=O)(=O)c2ccccc2C(F)(F)F)[C@@H](C)CN1C[C@@]1(O)CC[C@@]2(C)[C@@H](CC[C@@H]3[C@@H]2CC[C@]2(C)C(=O)CC[C@@H]32)C1`: the Activity with LAPC4 [2] and in the assay on LAPC4 [7] was 0% throughout. The inhibition in [9] is 94%; in assay [3] it was 32.4%; in assay [5] it was 43.7%; in [10] it was 100%; in [11], 94.4%; in assay [12], 97.1%. In addition, the inhibition in [13] was found to be 89.4%; in [14], 96.4%. Moreover, the pIC50 in assay [8] was 7.89.
`C[C@]12CC[C@@]3(C[C@@H]1CC[C@@H]1[C@@H]2CC[C@]2(C)C(=O)CC[C@@H]12)CN(S(=O)(=O)c1ccc(C(F)(F)F)cc1)CC(=O)O3`: in assay [1], the Ratio IC50 amounted to 6. For the same molecule, the Activity with LAPC4 [2] and in the assay on LAPC4 [7] was 0% throughout. The inhibition in [3] was 32.9%; in [4], 10%; in assay [5], 48.6%; in assay [6], 85.1%. The molecule also gave a pIC50 in assay [8] of 7.55.
